Experimental data published in publication PMC2937276 (Molecular cancer therapeutics, 2010).

How the values were obtained:
GBM culture 2736 = test: XTT cell proliferation assay; format: cell-based, Mouse; conditions: mouse GBM culture 2736; 36 hours; mean of three experiments ± SD
How it was run: (§1)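 Primary human or mouse GBM cultures (DMEM, 10% FBS) were seeded at 5000 cells per 96-well well. Cells were cultured with test compound or vehicle for 36 h. Proliferation was read by XTT assay in quadruplicate. IC50 came from nonlinear-regression curve fitting.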

GBM culture 2415 = test: XTT cell proliferation assay; format: cell-based, Mouse; conditions: mouse GBM culture 2415; 36 hours; mean of three experiments ± SD
How it was run: as §1

GBM culture GBM12 = test: XTT cell proliferation assay; format: cell-based, Human; conditions: human GBM culture GBM12; 36 hours; mean of three experiments ± SD
How it was run: as §1

[1] = in clinical evaluation for various cancers; cited from earlier work
GBM culture GBM43 = test: XTT cell proliferation assay; format: cell-based, Human; conditions: human GBM culture GBM43; 36 hours; mean of three experiments ± SD
How it was run: as §1

GBM culture GBM-2 = test: XTT cell proliferation assay; format: cell-based, Mouse; conditions: mouse GBM culture GBM-2; 36 hours; mean of three experiments ± SD
How it was run: as §1

GBM culture 2000 = test: XTT cell proliferation assay; format: cell-based, Mouse; conditions: mouse GBM culture 2000; 36 hours; mean of three experiments ± SD
How it was run: as §1

GBM culture 2414 = test: XTT cell proliferation assay; format: cell-based, Mouse; conditions: mouse GBM culture 2414; 36 hours; mean of three experiments ± SD
How it was run: as §1

GBM culture GBM-1 = test: XTT cell proliferation assay; format: cell-based, Mouse; conditions: mouse GBM culture GBM-1; 36 hours; mean of three experiments ± SD
How it was run: as §1

GBM culture GBM8 = test: XTT cell proliferation assay; format: cell-based, Human; conditions: human GBM culture GBM8; 36 hours; mean of three experiments ± SD
How it was run: as §1

[2] = in vivo
GBM culture GBM15 = test: XTT cell proliferation assay; format: cell-based, Human; conditions: human GBM culture GBM15; 36 hours; mean of three experiments ± SD
How it was run: as §1

GBM culture 46 = test: XTT cell proliferation assay; format: cell-based, Mouse; conditions: mouse GBM culture 46; 36 hours; mean of three experiments ± SD
How it was run: as §1

GBM culture GBM6 = test: XTT cell proliferation assay; format: cell-based, Human; conditions: human GBM culture GBM6; 36 hours; mean of three experiments ± SD
How it was run: as §1

GBM culture 42 = test: XTT cell proliferation assay; format: cell-based, Mouse; conditions: mouse GBM culture 42; 36 hours; mean of three experiments ± SD
How it was run: as §1

GBM culture 102 = test: XTT cell proliferation assay; format: cell-based, Mouse; conditions: mouse GBM culture 102; 36 hours; mean of three experiments ± SD
How it was run: as §1

GBM culture GBM59 = test: XTT cell proliferation assay; format: cell-based, Human; conditions: human GBM culture GBM59; 36 hours; mean of three experiments ± SD
How it was run: as §1

GBM culture 41 = test: XTT cell proliferation assay; format: cell-based, Mouse; conditions: mouse GBM culture 41; 36 hours; mean of three experiments ± SD
How it was run: as §1

GBM culture 103 = test: XTT cell proliferation assay; format: cell-based, Mouse; conditions: mouse GBM culture 103; 36 hours; mean of three experiments ± SD
How it was run: as §1

GBM culture 2231 = test: XTT cell proliferation assay; format: cell-based, Mouse; conditions: mouse GBM culture 2231; 36 hours; mean of three experiments ± SD
How it was run: as §1

GBM culture 69 = test: XTT cell proliferation assay; format: cell-based, Mouse; conditions: mouse GBM culture 69; 36 hours; mean of three experiments ± SD
How it was run: as §1

GBM culture GBM39 = test: XTT cell proliferation assay; format: cell-based, Human; conditions: human GBM culture GBM39; 36 hours; mean of three experiments ± SD
How it was run: as §1

GBM culture GBM22 = test: XTT cell proliferation assay; format: cell-based, Human; conditions: human GBM culture GBM22; 36 hours; mean of three experiments ± SD
How it was run: as §1

GBM culture 2227 = test: XTT cell proliferation assay; format: cell-based, Mouse; conditions: mouse GBM culture 2227; 36 hours; mean of three experiments ± SD
How it was run: as §1

`C=CCNC1=C2C[C@@H](C)C[C@H](OC)[C@H](O)[C@@H](C)/C=C(\C)[C@H](OC(N)=O)[C@@H](OC)/C=C\C=C(/C)C(=O)NC(=CC1=O)C2=O` [17-AAG, 17-allylamino-17-demethoxygeldanamycin, reference compound] showed an IC50 (GBM culture 2736) of 0.381 ± 0.0241 µM, an IC50 (GBM culture 2415) of 0.329 ± 0.0501 µM and an IC50 (GBM culture GBM12) of 2.58 ± 0.167 µM. For the same compound, the toxicity on exposure [1] was “dose-limiting hepatotoxicity”, the IC50 (GBM culture GBM43) was 0.0869 ± 0.0023 µM and the IC50 (GBM culture GBM-2) was 1.1 ± 0.119 µM. For the same compound, the IC50 (GBM culture 2000) was 0.345 ± 0.0755 µM, the IC50 (GBM culture 2414) was 0.205 ± 0.0131 µM and the IC50 (GBM culture GBM-1) was 0.208 ± 0.0096 µM. For the same compound, the IC50 (GBM culture GBM8) was 8.01 ± 0.543 µM, the “accumulation in mouse brain” value ([2]; ip) was “rapidly declines to undetectable levels” and the Brain concentration ([2]; mouse) was 2.6 ng/g. For the same compound, the IC50 (GBM culture GBM15) was 0.11 ± 0.0134 µM, the IC50 (GBM culture 46) was 0.0919 ± 0.0014 µM and the IC50 (GBM culture GBM6) was 0.5317 ± 0.005 µM. The IC50 (GBM culture 42) was 0.166 ± 0.0249 µM, the IC50 (GBM culture 102) was 0.6262 ± 0.006 µM and the IC50 (GBM culture GBM59) was 0.211 ± 0.011 µM. For the same compound, the IC50 (GBM culture 41) was 0.1 ± 0.005 µM, the IC50 (GBM culture 103) was 0.793 ± 0.0287 µM and the IC50 (GBM culture 2231) was 0.737 ± 0.072 µM. For the same compound, the IC50 (GBM culture 69) was 0.091 ± 0.0043 µM, the IC50 (GBM culture GBM39) was 0.2417 ± 0.0012 µM and the IC50 (GBM culture GBM22) was 4.67 ± 0.148 µM. For the same compound, the IC50 (GBM culture 2227) was 0.712 ± 0.0544 µM.
